Data from ChEMBL document CHEMBL4152213, “Synthesis and biological evaluation of 2,5-disubstituted furan derivatives as P-glycoprotein inhibitors for Doxorubicin resistance in MCF-7/ADR cell” (Eur J Med Chem, 2018).
pEC50: −log10 of the molar value.

Legend:
Format in all cases: cell-based
[1] = Inhibition of P-gp in human MCF7/ADR cells assessed as cell viability after 48 hrs by MTT assay; settings: NCI/ADR-RES
How it was run: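 MTT assay in MCF-7/ADR cells: cells incubated 48 h with or without compounds, then 5 mg/mL MTT added for 3–4 h at 37 °C, 5% CO2. Formazan dissolved in EtOH/DMSO (1:1), OD at 570 and 650 nm. Data are the mean of three independent determinations of triplicate samples.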

Homo sapiens [2] = species: Homo sapiens; test: Inhibition of P-gp in human MCF7/ADR cells assessed as assessed as potentiation of doxorubicin-induced antiproliferative activity by measuring doxorubicin antiproliferative activity at 20 uM after 2 days by MTT assay; set-up: scale not given: the % may be the effect or the level left
How it was run: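 MCF-7/ADR cells plated at 10,000/well, then treated the next day. Compounds at 20 μM plus Doxorubicin 5 μM for 2 days, washed twice, then Doxorubicin alone for 1 day. Read-out by MTT: 0.5 mg/mL, 1 h at 37 °C, DMSO, absorbance 570/630 nm. Growth inhibition given as % of untreated control. Eight wells per treatment; three independent determinations in triplicate.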

Homo sapiens [3] = species: Homo sapiens; test: Inhibition of P-gp in human MCF7/ADR cells assessed as increase in intracellular accumulation of doxorubicin at 20 uM after 2 days by fluorescence assay relative to doxorubicin alone
How it was run: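 MCF-7/ADR cells exposed to compounds at 20 μM for 2 days, with Doxorubicin 50 μM added on the second day. Cells trypsinized, washed twice in ice-cold PBS pH 7.4, kept on ice under 1 h, then cellular Doxorubicin fluorescence measured by flow cytometry. Doxorubicin-only cells set as 100% and untreated autofluorescence as 0%. Expressed as fold accumulation; three independent determinations in triplicate.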

NCI/ADR-RES = test: Cytotoxicity against human MCF7/ADR cells at 100 uM after 24 to 48 hrs by MTT assay relative to control
How it was run: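 MCF-7/ADR cells (RPMI 1640, 10% FBS, 37 °C, 5% CO2) exposed to compounds alone at 100 μM without Doxorubicin for 24 and 48 h. Viability by MTT: 5 mg/mL MTT, 3–4 h at 37 °C, formazan dissolved in EtOH/DMSO 1:1, OD at 570 and 650 nm. Cytotoxicity taken relative to untreated control.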

SMILES	pEC50 [1]	also measured
O=C(c1ccc(-c2ccccc2F)o1)N1CCCc2ccccc21	4.75	–
COc1cc2c(cc1OC)CN(C(=O)c1ccc(-c3ccc(F)cc3F)o1)CC2	4.98	–
O=C(c1ccc(-c2ccccc2F)o1)N1CCc2ccccc2C1	4.83	–
COc1ccc(CCN(C)CCCC(C#N)(c2ccc(OC)c(OC)c2)C(C)C)cc1OC (configuration not stated) [VERAPAMIL]	4.69	Activity (Homo sapiens [2]): 52.5%; fold change (FC) (Homo sapiens [3]): 3.6
O=C(c1ccc(-c2ccc([N+](=O)[O-])cc2)o1)N1CCc2ccccc2C1	4.90	–
COc1cc2c(cc1OC)CN(C(=O)c1ccc(-c3ccccc3)o1)CC2	5.17	–
COc1cc2c(cc1OC)CN(C(=O)c1ccc(-c3cccc(F)c3)o1)CC2	4.75	–
Cc1ccc(-c2ccc(C(=O)N3CCc4ccccc4C3)o2)cc1	5.09	–
O=C(c1ccc(-c2ccccc2[N+](=O)[O-])o1)N1CCc2ccccc2C1	4.82	–
O=C(c1ccc(-c2ccc(Br)cc2)o1)N1CCCc2ccccc21	5.04	–
O=C(c1ccc(-c2c(F)cccc2F)o1)N1CCc2ccccc2C1	4.81	–
O=C(c1ccc(-c2cccc(Cl)c2)o1)N1CCc2ccccc2C1	4.74	–
COc1cc2c(cc1OC)CN(C(=O)c1ccc(-c3ccc(F)cc3)o1)CC2	5.07	–
COc1cc2c(cc1OC)CN(C(=O)c1ccc(-c3ccc([N+](=O)[O-])cc3)o1)CC2	5.03	–
O=C(c1ccc(-c2cccc([N+](=O)[O-])c2)o1)N1CCCc2ccccc21	4.54	–
O=C(c1ccc(-c2cccc(F)c2)o1)N1CCc2ccccc2C1	4.69	–
O=C(c1ccc(-c2cccc(Cl)c2)o1)N1CCCc2ccccc21	4.76	–
COc1cc2c(cc1OC)CN(C(=O)c1ccc(-c3cccc(Cl)c3)o1)CC2	4.83	–
O=C(c1ccc(-c2ccccc2Cl)o1)N1CCCc2ccccc21	4.86	–
COc1cc2c(cc1OC)CN(C(=O)c1ccc(-c3ccccc3F)o1)CC2	4.96	–
O=C(c1ccc(-c2ccc(F)cc2)o1)N1CCCc2ccccc21	4.88	–
COc1cc2c(cc1OC)CN(C(=O)c1ccc(-c3ccc(C)cc3)o1)CC2	5.28	–
O=C(c1ccc(-c2ccccc2)o1)N1CCCc2ccccc21	4.96	–

SMILES	pEC50 [1]	also measured
O=C(c1ccc(-c2ccc([N+](=O)[O-])cc2)o1)N1CCCc2ccccc21	4.81	–
O=C(c1ccc(-c2ccc(Cl)cc2)o1)N1CCc2ccccc2C1	5.17	–
COc1ccc(-c2ccc(C(=O)N3CCc4cc(OC)c(OC)cc4C3)o2)cc1	6.05	Activity (NCI/ADR-RES): < 15%; Activity (Homo sapiens [2]): 97.8%; fold change (FC) (Homo sapiens [3]): 9.2
O=C(c1ccc(-c2ccccc2[N+](=O)[O-])o1)N1CCCc2ccccc21	4.71	–
COc1cc2c(cc1OC)CN(C(=O)c1ccc(-c3ccccc3[N+](=O)[O-])o1)CC2	4.86	–
O=C(c1ccc(-c2ccc(F)cc2F)o1)N1CCc2ccccc2C1	4.90	–
COc1ccc(-c2ccc(C(=O)N3CCCc4ccccc43)o2)cc1	5.17	–
O=C(c1ccc(-c2cccc([N+](=O)[O-])c2)o1)N1CCc2ccccc2C1	4.69	–
O=C(c1ccc(-c2cccc(F)c2)o1)N1CCCc2ccccc21	4.56	–
COc1cc2c(cc1OC)CN(C(=O)c1ccc(-c3ccccc3Cl)o1)CC2	5.09	–
COc1ccc(-c2ccc(C(=O)N3CCc4ccccc4C3)o2)cc1	5.26	–
O=C(c1ccc(-c2ccc(Br)cc2)o1)N1CCc2ccccc2C1	5.11	–
O=C(c1ccc(-c2ccccc2Cl)o1)N1CCc2ccccc2C1	4.99	–
O=C(c1ccc(-c2ccccc2)o1)N1CCc2ccccc2C1	5.08	–
O=C(c1ccc(-c2c(F)cccc2F)o1)N1CCCc2ccccc21	4.71	–
COc1cc2c(cc1OC)CN(C(=O)c1ccc(-c3cccc([N+](=O)[O-])c3)o1)CC2	4.79	–
COc1cc2c(cc1OC)CN(C(=O)c1ccc(-c3c(F)cccc3F)o1)CC2	4.89	–
Cc1ccc(-c2ccc(C(=O)N3CCCc4ccccc43)o2)cc1	5.04	–
COc1cc2c(cc1OC)CN(C(=O)c1ccc(-c3ccc(Cl)cc3)o1)CC2	5.49	Activity (NCI/ADR-RES): < 15%; Activity (Homo sapiens [2]): 89.6%; fold change (FC) (Homo sapiens [3]): 6.8
O=C(c1ccc(-c2ccc(F)cc2)o1)N1CCc2ccccc2C1	4.98	–
COc1cc2c(cc1OC)CN(C(=O)c1ccc(-c3ccc(Br)cc3)o1)CC2	5.36	Activity (NCI/ADR-RES): < 15%; Activity (Homo sapiens [2]): 79.8%; fold change (FC) (Homo sapiens [3]): 5
O=C(c1ccc(-c2ccc(F)cc2F)o1)N1CCCc2ccccc21	4.76	–
O=C(c1ccc(-c2ccc(Cl)cc2)o1)N1CCCc2ccccc21	5.08	–
